According to ChEMBL document CHEMBL4699388, “Antiproliferative activities of tricyclic amides derived from beta-caryophyllene via the Ritter reaction against MDA-MB-231 breast cancer cells” (RSC Med Chem, 2020):
pIC50: −log10 of the molar value. One block for each molecule: values may come before it. Active and inactive are the calls of the source. The rule behind the calls is not given here.

Tests used:
MDA-MB-231 [1] = experiment: Antiproliferative activity against human MDA-MB-231 cells assessed as reduction in cell viability at 25 to 50 uM measured after 48 hrs by MTS assay; assay type: functional, cell-based; conditions: dose microM 25-50, time 48.0 hrs
Procedure, shortened: (§1)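 MDA-MB-231 cells exposed to compounds at 25 and 50 μM for 48 h. Viability is compared with a DMSO-treated control. Mean ± SEM from three separate experiments; significance vs control.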

MDA-MB-231 [2] = experiment: Antiproliferative activity against human MDA-MB-231 cells assessed as reduction in cell viability measured after 48 hrs by MTS assay; assay type: functional, cell-based; conditions: MDA-MB-231, 48 h
Procedure, shortened: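 Concentration–response in MDA-MB-231 cells across a wide concentration range. The dose–response data are used to calculate IC50 for proliferation (MTS).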

MDA-MB-231 [3] = experiment: Antiproliferative activity against human MDA-MB-231 cells assessed as reduction in cell viability at 50 uM measured after 48 hrs by MTS assay; assay type: functional, cell-based; procedure, shortened: as §1
[4] = Aqueous solubility of the compound; assay type: physicochemical; conditions: buffer
MDA-MB-231 [5] = experiment: Induction of apoptosis in human MDA-MB-231 cells assessed as early apoptotic cells at 20 uM measured after 48 hrs by annexicV-FITC/propidium iodide staining based flow cytometry analysis (reference value: 5.8 %); assay type: functional
[6] = Selectivity ratio of cytotoxicity against African green monkey Vero cells assessed as reduction in cell viability measured after 72 hrs by resazurin assay to antiproliferative activity against human MDA-MB-231 cells assessed as reduction in cell viability measured after 48 hrs by MTS assay; assay type: toxicity, cell-based; conditions: Vero cells versus MDA-MB-231 cells
Vero [7] = experiment: Cytotoxicity against African green monkey Vero cells assessed as reduction in cell viability measured after 72 hrs by resazurin assay; assay type: cell-based; conditions: chlorocebus sabaeus
MDA-MB-231 [8] = experiment: Antiproliferative activity against human MDA-MB-231 cells assessed as reduction in cell viability at 5 uM measured after 48 hrs by MTS assay; assay type: functional, cell-based
MDA-MB-231 [9] = experiment: Cell cycle arrest in human MDA-MB-231 cells assessed as decrease in cell population at G0/G1 phase at 9 uM measured after 24 hrs by RNaseA/propidium iodide staining based flow cytometry analysis; assay type: functional
Procedure, shortened: (§2)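 MDA-MB-231 cells treated 24 h with 10 μM or 9 μM test agent or DMSO control. Cell cycle distribution is read by flow cytometry and expressed as percentage change from control. Mean ± SEM, three separate experiments; p vs DMSO control.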

MDA-MB-231 [10] = experiment: Induction of apoptotic cell death in human MDA-MB-231 cells at 20 uM measured after 48 hrs by annexicV-FITC/propidium iodide staining based flow cytometry analysis; assay type: functional
MDA-MB-231 [11] = experiment: Induction of apoptosis in human MDA-MB-231 cells assessed as healthy cells at 20 uM measured after 48 hrs by annexicV-FITC/propidium iodide staining based flow cytometry analysis (reference value: 87.4 %); assay type: functional
MDA-MB-231 [12] = experiment: Cell cycle arrest in human MDA-MB-231 cells assessed as accumulation at G2/M phase at 9 uM measured after 24 hrs by RNaseA/propidium iodide staining based flow cytometry analysis relative to control; assay type: functional; procedure, shortened: as §2
MDA-MB-231 [13] = experiment: Induction of apoptosis in human MDA-MB-231 cells assessed as necrotic cells at 20 uM measured after 48 hrs by annexicV-FITC/propidium iodide staining based flow cytometry analysis (reference value: 2.4 %); assay type: functional
Vero [14] = experiment: Cytotoxicity against African green monkey Vero cells assessed as reduction in cell viability measured at 129 uM after 72 hrs by resazurin assay relative to control; assay type: cell-based; conditions: chlorocebus sabaeus
MDA-MB-231 [15] = experiment: Induction of apoptosis in human MDA-MB-231 cells assessed as late apoptotic cells at 20 uM measured after 48 hrs by annexicV-FITC/propidium iodide staining based flow cytometry analysis (reference value: 4.4 %); assay type: functional
MDA-MB-231 [16] = experiment: Cell cycle arrest in human MDA-MB-231 cells at 10 uM measured after 24 hrs by RNaseA/propidium iodide staining based flow cytometry analysis; assay type: functional; procedure, shortened: as §2
Vero [17] = experiment: Cytotoxicity against African green monkey Vero cells assessed as reduction in cell viability measured at 168 uM after 72 hrs by resazurin assay relative to control; assay type: cell-based; conditions: chlorocebus sabaeus

Structure (SMILES): CCCCCN[C@]12CCC[C@](C)(CC[C@@H]3[C@@H]1CC3(C)C)C2
- Activity (MDA-MB-231 [3]): Active
- solubility [4]: Insoluble

Structure (SMILES): CC1(C)C[C@H]2[C@H]1CC[C@@]1(C)CCC[C@]2(N)C1
- Activity (MDA-MB-231 [1]): Active
- pIC50 (MDA-MB-231 [2]): 4.46

Structure (SMILES): CCCN[C@]12CCC[C@](C)(CC[C@@H]3[C@@H]1CC3(C)C)C2
- Activity (MDA-MB-231 [1]): Active
- pIC50 (MDA-MB-231 [2]): 4.34

Structure (SMILES): CCCCC(=O)N[C@]12CCC[C@](C)(CC[C@@H]3[C@@H]1CC3(C)C)C2
- Activity (MDA-MB-231 [1]): Active
- pIC50 (MDA-MB-231 [2]): 4.26

Structure (SMILES): CCCCN[C@]12CCC[C@](C)(CC[C@@H]3[C@@H]1CC3(C)C)C2
- Activity (MDA-MB-231 [1]): Active
- pIC50 (MDA-MB-231 [2]): 4.43

Further molecules by rising pIC50 (MDA-MB-231 [2]), results first:

- pIC50 (MDA-MB-231 [2]): 4.63
Structure (SMILES): CC1(C)C[C@H](NCc2ccccc2)[C@]23CCC[C@@](C)(CC[C@@H]12)C3
- Activity (MDA-MB-231 [1]): Active

- pIC50 (MDA-MB-231 [2]): 4.67
Structure (SMILES): CC1(C)C[C@H]2[C@H]1CC[C@@]1(C)CCC[C@]2(NC(=O)CCl)C1
- Activity (MDA-MB-231 [1]): Active

- pIC50 (MDA-MB-231 [2]): 5.01
Structure (SMILES): CC1(C)C[C@H](NC(=O)CCl)[C@]23CCC[C@@](C)(CC[C@@H]12)C3
- Activity (MDA-MB-231 [5]): 9.9%
- selectivity ratio [6]: 33
- Activity (Vero [7]): 168 µM
- Activity (MDA-MB-231 [1]): Active
- Activity (MDA-MB-231 [16]): inactive
- inhibition (MDA-MB-231 [8]): Active
- Activity (MDA-MB-231 [11]): 57.8%
- Activity (MDA-MB-231 [13]): 18.4%
- Activity (Vero [17]): 89%
- Activity (MDA-MB-231 [15]): 13.9%

- pIC50 (MDA-MB-231 [2]): 5.09
Structure (SMILES): CC1(C)C[C@H](NC(=O)CCl)[C@]23CC[C@@H](NC(=O)CCl)[C@@](C)(CC[C@@H]12)C3
- Activity (MDA-MB-231 [5]): 13.5%
- selectivity ratio [6]: 25
- Activity (Vero [7]): 129 µM
- Activity (MDA-MB-231 [1]): Active
- inhibition (MDA-MB-231 [8]): Active
- Activity (MDA-MB-231 [9]): Active
- Activity (MDA-MB-231 [10]): Active
- Activity (MDA-MB-231 [11]): 7.6%
- Activity (MDA-MB-231 [12]): 91%
- Activity (MDA-MB-231 [13]): 4.6%
- Activity (Vero [14]): 88%
- Activity (MDA-MB-231 [15]): 74.3%
